The structures appear in SMILES notation. Calls of active or inactive are those of the source.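 The calls were made as follows, unless noted: active = viability at or below 30% in both replicate assays; inconclusive = viability at or below 30% in just one of the two assays; inactive = the rest.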

Assay [1] can be described thus: SK-BR-3 cell growth inhibitors, pilot screen, 24 h, human (AID 572;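 active = viability at or below 10% of carrier control in both of two separate runs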;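 also: compound exposure lasted between 18 and 24 h rather than exactly 24 h; 100% = carrier-treated control wells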). Particulars: SK-BR-3 viability, CellTiter-Glo luminescence, at 10 µM, stronger effect = lower value.
Assay [2] is described as follows: HUVEC growth inhibition – cell-based, human, primary screen (AID 575).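 Also: 100% = median of untreated cell wells with 0.1% DMSO on each plate.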 As to conditions: HUVEC proliferation, CellTiter-Glo luminescence, 72 h; at 10 µM; stronger effect = lower value. The method in brief:
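Test system: primary human umbilical vein endothelial cells. Quantity: 1250 cells/well. Compound: single 10 µM dose, 0.1% DMSO, from 5x medium stock. Timing: 72 h treatment at 37 °C. Detection: ATP-based CellTiter-Glo luminescent read. Benchmarks: vehicle and MePR control wells. Format: 384-well plates coated with collagen.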
(In ATP-based viability assays light output follows the ATP content of the culture.)

Assay [3] can be described thus: growth inhibitors of H69AR lung tumor, primary screen, human, duplicate replicates (AID 580;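 active = viability at or under a set limit in both replicates, limit being median viability minus 3 SD, cut at about 48% in these data, passing the limit was not always enough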;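 also: 100% = mean luminescence of untreated wells and 0% = no signal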). As to conditions: H69AR lung tumor cells viability, ATP luminescence, 72 h; at 10 µM; stronger effect = lower value.
Assay [4] is described as follows: reversal of MRP1-mediated doxorubicin resistance, pilot screen, H69AR cells, doxorubicin co-treatment (AID 601;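 active = viability loss from added drug above about 55%, and viability with drug at most 40%, in both replicates, limit read from the data, passing the limit was not always enough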). As to conditions: CellTiter-Glo, 72 h, at 10 µM; for differential viability (reversal): stronger effect = higher value.
Assay [5] is described as follows: 384-well plate pilot, post-Golgi transport modulator project, inhibition of yeast transport mutant growth (AID 636; in the data active = inhibition above about 31%). As to conditions: absorbance 615 nm, about 18 h, stronger effect = higher value.
Assay [6] can be described thus: growth suppression of yeast trafficking mutant, preliminary HTS, modulators of trafficking downstream of Golgi apparatus project, 1536-format plate, OD 615 nm (AID 637; in the data active = inhibition above about 30%). As to conditions: yeast transport mutant growth, absorbance 615 nm, 18 h; stronger effect = higher value.
Setting [7] is: H69AR cells + 2 uM doxorubicin, measured here: viability with 2 uM doxorubicin, stronger effect = lower value.
The mark [8] stands for this setting: H69AR cells, compound alone cytotoxicity.

By viability is commonly meant a read-out of living cells in per cent, often relative to untreated cells. As a reminder, the inhibition is the relative decrease from the control value, in per cent. In the case of `O=C(O)CCNC(=O)c1ccccc1`, the viability in assay [1] was 84% (inactive); in assay [2] it was 99.1% (inactive); in assay [3] it was 98.7% (inactive); in assay [4] (setting [7]) it was 90.7%; in assay [4] (setting [8]) it was 98.7%. Besides, the differential viability (reversal) in assay [4] (H69AR cells + 2 uM doxorubicin) was 7.94% (inactive). Further, the values for the inhibition in assay [5] and in assay [6] were 2.47% (inactive) and 1.17% (inactive), respectively.
On to `COC(=O)c1cccc(Nc2cc(C)nc(-c3ccccc3O)n2)c1`, for which the viability is 69% (inactive) in assay [1]; 62.3% (inactive) in assay [2]; 64.4% (inactive) in assay [3]; 70.7% in assay [4] (setting [7]); 64.4% in assay [4] (setting [8]). In addition, in assay [4] (H69AR cells + 2 uM doxorubicin), the differential viability (reversal) is -6.26% (inactive). Also, the results for the inhibition in assay [5] and in assay [6] were 0% (inactive) and 2.18% (inactive), respectively.
For the compound `CCN(CC(=O)Nc1ccc2c(c1)OCCO2)Cc1cc(=O)oc2cc(C)c(C)cc12`, the viability in assay [1] is 93% (inactive); in assay [2], 82.2% (inactive); in assay [3] it was 73.8% (inactive); in assay [4] (setting [7]), 68%; in assay [4] (setting [8]), 73.8%. Further, the differential viability (reversal) in assay [4] (H69AR cells + 2 uM doxorubicin) is 5.8% (inactive). Also, the inhibition is -5.75% (inactive) in assay [5] and 3.09% (inactive) in assay [6].
Take `CCc1nc2sc3ccccc3c(=O)c2c(=O)n1Cc1ccco1`: the viability is 73% (inactive) in assay [1]; 82.6% (inactive) in assay [2]; 77% (inactive) in assay [3]; 74.5% in assay [4] (setting [7]); 77% in assay [4] (setting [8]). Besides, the differential viability (reversal) in assay [4] (H69AR cells + 2 uM doxorubicin) was 2.49% (inactive). Besides, the inhibition in assay [5] is -3.77% (inactive); in assay [6], 0.98% (inactive).
Consider `Cc1csc(NC(=O)c2ccccc2C(=O)O)n1`, for which the viability was 103% (inactive) in assay [1]; 108% (inactive) in assay [2]; 95.3% (inactive) in assay [3]; 95.8% in assay [4] (setting [7]); 95.3% in assay [4] (setting [8]). The differential viability (reversal) in assay [4] (H69AR cells + 2 uM doxorubicin) was -0.43% (inactive). The inhibition in assay [5] is -2.27% (inactive); in assay [6], 1.27% (inactive).
In the case of `COc1ccc2cc3cc(C(=O)NCC4CCCO4)oc3nc2c1` (stereo not drawn), the viability is 128% (inactive) in assay [1]; 84.8% (inactive) in assay [2]; 88.1% (inactive) in assay [3]; 83.4% in assay [4] (setting [7]); 88.1% in assay [4] (setting [8]). For the same compound, the differential viability (reversal) in assay [4] (H69AR cells + 2 uM doxorubicin) is 4.77% (inactive). Moreover, the inhibition in assay [5] was 1.69% (inactive); in assay [6], 3.44% (inactive).
For `Cc1cnc(C(=O)Nc2ccccc2-n2cccc2)cn1`, the viability was 94% (inactive) in assay [1]; 105% (inactive) in assay [2]; 92.4% (inactive) in assay [3]; 88.6% in assay [4] (setting [7]); 92.4% in assay [4] (setting [8]). Also, the differential viability (reversal) in assay [4] (H69AR cells + 2 uM doxorubicin) is 3.75% (inactive). The inhibition was -7.6% (inactive) in assay [5] and -2.73% (inactive) in assay [6].
Take `O=C(c1ccccc1-c1nc(-c2ccccc2)no1)N1CCCC1`: the viability is 105% (inactive) in assay [1]; 120% (inactive) in assay [2]; 90.9% (inactive) in assay [3]; 81.6% in assay [4] (setting [7]); 90.9% in assay [4] (setting [8]). Besides, in assay [4] (H69AR cells + 2 uM doxorubicin), the differential viability (reversal) was 9.27% (inactive). Further, the inhibition in assay [5] is -5.07% (inactive); in assay [6] it was -3.23% (inactive).
Turning to `CCOC(=O)c1cc2c(=O)n3cccc(C)c3nc2n(CC2CCCO2)c1=NC(C)=O` (stereo not drawn), the viability in assay [1] is 94% (inactive); in assay [2], 109% (inactive); in assay [3], 81.3% (inactive); in assay [4] (setting [7]), 19.6%; in assay [4] (setting [8]) it was 81.3%. For the same compound, the differential viability (reversal) in assay [4] (H69AR cells + 2 uM doxorubicin) is 61.6% (active). Also, the inhibition is -5.14% (inactive) in assay [5] and 0.91% (inactive) in assay [6].
Turning to `COc1cccc(NC(=O)CC2SC(=Nc3ccccc3)NC2=O)c1` (stereo not drawn), the viability was 70% (inactive) in assay [1]; 106% (inactive) in assay [2]; 92% (inactive) in assay [3]; 98.9% in assay [4] (setting [7]); 92% in assay [4] (setting [8]). Further, in assay [4] (H69AR cells + 2 uM doxorubicin), the differential viability (reversal) is -6.89% (inactive). The inhibition in assay [5] is -6.35% (inactive); in assay [6], -1.27% (inactive).
In the case of `Cc1ccc(S(=O)(=O)N2CCN(c3nc(C)nc4sc(C)c(C)c34)CC2)cc1`, the viability in assay [1] was 95% (inactive); in assay [2], 108% (inactive); in assay [3], 99.5% (inactive); in assay [4] (setting [7]), 102%; in assay [4] (setting [8]), 99.5%. The differential viability (reversal) in assay [4] (H69AR cells + 2 uM doxorubicin) was -2.76% (inactive). The inhibition was -3.73% (inactive) in assay [5] and -0.73% (inactive) in assay [6].
Consider `O=C(NCC(F)(F)F)Nc1cccnc1`, for which the viability is 82% (inactive) in assay [1]; 92.8% (inactive) in assay [2]; 99.6% (inactive) in assay [3]; 93.6% in assay [4] (setting [7]); 99.6% in assay [4] (setting [8]). In addition, the differential viability (reversal) in assay [4] (H69AR cells + 2 uM doxorubicin) was 6% (inactive). Moreover, the inhibition was -4.19% (inactive) in assay [5] and -4% (inactive) in assay [6].
Consider `CCOc1ccc(-c2nc(C#N)c(NCc3ccc4c(c3)OCO4)o2)cc1`, for which the viability is 68% (inactive) in assay [1]; 58.8% (inactive) in assay [2]; 70.4% (inactive) in assay [3]; 69.6% in assay [4] (setting [7]); 70.4% in assay [4] (setting [8]). The differential viability (reversal) in assay [4] (H69AR cells + 2 uM doxorubicin) was 0.795% (inactive). The inhibition is 1.03% (inactive) in assay [5] and -0.5% (inactive) in assay [6].
Regarding `COc1cccc(NC(=O)c2ccccc2NS(C)(=O)=O)c1`, the viability in assay [1] was 86% (inactive); in assay [2], 91.8% (inactive); in assay [3], 91.9% (inactive); in assay [4] (setting [7]), 87.5%; in assay [4] (setting [8]), 91.9%. For the same compound, in assay [4] (H69AR cells + 2 uM doxorubicin), the differential viability (reversal) was 4.45% (inactive). Further, the inhibition in assay [5] was -5.89% (inactive); in assay [6] it was -3.45% (inactive).
Take `O=C(CN1C(=O)CC(c2ccco2)Sc2ccccc21)Nc1ccc2c(c1)OCCO2` (stereo not drawn): the viability is 130% (inactive) in assay [1]; 99% (inactive) in assay [2]; 76.9% (inactive) in assay [3]; 75.1% in assay [4] (setting [7]); 76.9% in assay [4] (setting [8]). In addition, in assay [4] (H69AR cells + 2 uM doxorubicin), the differential viability (reversal) is 1.83% (inactive). Moreover, the inhibition in assay [5] was -2.76% (inactive); in assay [6], -0.16% (inactive).
For the compound `Cc1ccc(F)cc1NC(=O)C1CCCN(c2ncccn2)C1` (stereo not drawn), the viability in assay [1] is 100% (inactive); in assay [2], 104% (inactive); in assay [3] it was 88.7% (inactive); in assay [4] (setting [7]) it was 90.6%; in assay [4] (setting [8]), 88.7%. The differential viability (reversal) in assay [4] (H69AR cells + 2 uM doxorubicin) is -1.88% (inactive). Besides, the inhibition in assay [5] is -6.8% (inactive); in assay [6], -2.91% (inactive).
Turning to `CC(=O)c1ccccc1OCCn1nnc(-c2ccc(C)cc2)n1`, the viability in assay [1] was 108% (inactive); in assay [2], 83.6% (inactive); in assay [3], 80.1% (inactive); in assay [4] (setting [7]), 74.6%; in assay [4] (setting [8]), 80.1%. The differential viability (reversal) in assay [4] (H69AR cells + 2 uM doxorubicin) was 5.44% (inactive). Moreover, the inhibition is -8.9% (inactive) in assay [5] and 2.1% (inactive) in assay [6].
For `CC(=O)c1ccc(NC(=O)CCc2c(C)nc3ncnn3c2C)cc1`, the viability in assay [1] is 100% (inactive); in assay [2], 87.5% (inactive); in assay [3] it was 93.1% (inactive); in assay [4] (setting [7]) it was 87.1%; in assay [4] (setting [8]) it was 93.1%. Also, the differential viability (reversal) in assay [4] (H69AR cells + 2 uM doxorubicin) was 6.04% (inactive). In addition, the inhibition in assay [5] is -1.3% (inactive); in assay [6], -5.08% (inactive).
`CC(=O)Nc1c(O)n(C)c2ccccc12`: the viability in assay [1] is 65% (inactive); in assay [2], 103% (inactive); in assay [3] it was 96.3% (inactive); in assay [4] (setting [7]), 111%; in assay [4] (setting [8]), 96.3%. Moreover, the differential viability (reversal) in assay [4] (H69AR cells + 2 uM doxorubicin) was -14.5% (inactive). Besides, the inhibition in assay [5] was -5.75% (inactive); in assay [6], 4.55% (inactive).
`Cc1cccc(NC(=O)CC2CCC2)c1`: the viability in assay [1] was 87% (inactive); in assay [2], 102% (inactive); in assay [3], 99.8% (inactive); in assay [4] (setting [7]) it was 103%; in assay [4] (setting [8]), 99.8%. The differential viability (reversal) in assay [4] (H69AR cells + 2 uM doxorubicin) is -2.9% (inactive). Further, the values for the inhibition in assay [5] and in assay [6] were -5.75% (inactive) and 4.55% (inactive), respectively.
Take `CC(C)OC(=O)CCCCCN1C(=O)CSC1=S`: the viability in assay [1] is 108% (inactive); in assay [2], 86.7% (inactive); in assay [3], 68.2% (inactive); in assay [4] (setting [7]), 75.7%; in assay [4] (setting [8]) it was 68.2%. Also, the differential viability (reversal) in assay [4] (H69AR cells + 2 uM doxorubicin) is -7.49% (inactive). Also, the inhibition in assay [5] was -0.67% (inactive); in assay [6], -6.13% (inactive).

Values taken from PubChem BioAssay.
